Where “and” joins values, the source holds several entries; their conditions need not be identical. Equal values may be shown once.
Experiments:
Rattus norvegicus [1] = species: Rattus norvegicus; assay: Biodistribution of the [99mTc] complex in rat liver at 10 min postinjection (3-4 rats used); assay type: ADME, organism-based; settings: in vivo
Outline: (§1)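 Male Sprague-Dawley rats (200-300 g), ketamine/xylazine anesthesia (80 mg/kg : 8 mg/kg), bladder cannulated with PE 50 tubing. Given iv via femoral vein 0.2 mL saline holding the 99mTc complex (20 µCi) co-injected with [131I]OIH (7 µCi). Percent injected dose per organ from comparing tissue radioactivity against dilutions of the injected dose, corrected for 131I spillover into the 99mTc channel; mean ±SD, 3-4 rats.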

Rattus norvegicus [2] = species: Rattus norvegicus; assay: Biodistribution of the [99mTc] complex in rat muscle at 10 min postinjection (3-4 rats used); assay type: ADME, organism-based, Muscle tissue; settings: in vivo; outline: as §1
Rattus norvegicus [3] = species: Rattus norvegicus; assay: Biodistribution of the [99mTc] complex in rat lung at 10 min postinjection (3-4 rats used); assay type: ADME, organism-based; settings: in vivo; outline: as §1
Rattus norvegicus [4] = species: Rattus norvegicus; assay: Biodistribution of the [99mTc] complex in rat spleen at 10 min postinjection (3-4 rats used); assay type: ADME, organism-based; settings: in vivo; outline: as §1
Rattus norvegicus [5] = species: Rattus norvegicus; assay: Biodistribution of the [99mTc] complex in rat muscle at 60 min postinjection (3-4 rats used); assay type: ADME, organism-based, Muscle tissue; settings: in vivo, 1 h; outline: as §1
Rattus norvegicus [6] = species: Rattus norvegicus; assay: Biodistribution of the [99mTc] complex in rat kidney at 10 min postinjection (3-4 rats used); assay type: ADME, organism-based; settings: in vivo; outline: as §1
Monkey [7] = assay: Percentage of counts in the pellet/total number of counts in both supernatant and pellet in monkey plasma (n=3); assay type: functional, Cercopithecidae
Outline: (§2)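 Plasma from male cynomolgus monkey or male Sprague-Dawley rat blood (centrifuged 4000 rpm, 5 min). 99mTc complex in 50% ethanol/H2O (1 × 10^6 counts) incubated with 1 mL plasma at 37 °C for 30 min. Precipitation with 0.4 mL 10% trichloroacetic acid, centrifuged 4000 rpm 10 min, pellet washed twice with water. Bound = pellet counts/(pellet + supernatant + washes) counts; 3 determinations, mean ± SD.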

Rattus norvegicus [8] = species: Rattus norvegicus; assay: Biodistribution of the [99mTc] complex in rat liver at 60 min postinjection (3-4 rats used); assay type: ADME, organism-based; settings: in vivo, 1 h; outline: as §1
Rattus norvegicus [9] = species: Rattus norvegicus; assay: Biodistribution of the [99mTc] complex in rat blood at 10 min postinjection (3-4 rats used); assay type: ADME, organism-based; settings: in vivo; outline: as §1
Rattus norvegicus [10] = species: Rattus norvegicus; assay: Biodistribution of the [99mTc] complex in rat heart at 10 min postinjection (3-4 rats used); assay type: ADME, organism-based; settings: in vivo; outline: as §1
Rattus norvegicus [11] = species: Rattus norvegicus; assay: Biodistribution of the [99mTc] complex in rat intestines at 60 min postinjection (3-4 rats used); assay type: ADME, organism-based, Intestine; settings: in vivo, 1 h; outline: as §1
Rattus norvegicus [12] = species: Rattus norvegicus; assay: Biodistribution of the [99mTc] complex in rat intestines at 10 min postinjection (3-4 rats used); assay type: ADME, organism-based, Intestine; settings: in vivo; outline: as §1
Rattus norvegicus [13] = species: Rattus norvegicus; assay: Biodistribution of the [99mTc] complex in rat kidney at 60 min postinjection (3-4 rats used); assay type: ADME, organism-based; settings: in vivo, 1 h; outline: as §1
Rattus norvegicus [14] = species: Rattus norvegicus; assay: Percentage of counts in the pellet/total number of counts in both supernatant and pellet in rat plasma (n=3); assay type: functional; outline: as §2
Rattus norvegicus [15] = species: Rattus norvegicus; assay: Biodistribution of the [99mTc] complex in rat lung at 60 min postinjection (3-4 rats used); assay type: ADME, organism-based; settings: in vivo, 1 h; outline: as §1
Rattus norvegicus [16] = species: Rattus norvegicus; assay: Biodistribution of the [99mTc] complex in rat spleen at 60 min postinjection (3-4 rats used); assay type: ADME, organism-based; settings: in vivo, 1 h; outline: as §1
Rattus norvegicus [17] = species: Rattus norvegicus; assay: Biodistribution of the [99mTc] complex in rat blood at 60 min postinjection (3-4 rats used); assay type: ADME, organism-based; settings: in vivo, 1 h; outline: as §1
Rattus norvegicus [18] = species: Rattus norvegicus; assay: Biodistribution of the [99mTc] complex in rat heart at 60 min postinjection (3-4 rats used); assay type: ADME, organism-based; settings: in vivo, 1 h; outline: as §1
Rattus norvegicus [19] = species: Rattus norvegicus; assay: Biodistribution of the [99mTc] complex with OIH in rat spleen at 60 min postinjection (3-4 rats used); assay type: ADME, organism-based; settings: in vivo, 1 h; outline: as §1
Rattus norvegicus [20] = species: Rattus norvegicus; assay: Biodistribution of the [99mTc] complex with OIH in rat blood at 10 min postinjection (3-4 rats used); assay type: ADME, organism-based; settings: in vivo; outline: as §1
Rattus norvegicus [21] = species: Rattus norvegicus; assay: Biodistribution of the [99mTc] complex with OIH in rat intestine at 10 min postinjection (3-4 rats used); assay type: ADME, organism-based; settings: in vivo; outline: as §1
Rattus norvegicus [22] = species: Rattus norvegicus; assay: Biodistribution of the [99mTc] complex with OIH in rat liver at 10 min postinjection (3-4 rats used); assay type: ADME, organism-based; settings: in vivo; outline: as §1
Rattus norvegicus [23] = species: Rattus norvegicus; assay: Biodistribution of the [99mTc] complex with OIH in rat lung at 60 min postinjection (3-4 rats used); assay type: ADME, organism-based; settings: in vivo, 1 h; outline: as §1
Rattus norvegicus [24] = species: Rattus norvegicus; assay: Biodistribution of the [99mTc] complex with OIH in rat blood at 60 min postinjection (3-4 rats used); assay type: ADME, organism-based; settings: in vivo, 1 h; outline: as §1
Rattus norvegicus [25] = species: Rattus norvegicus; assay: Biodistribution of the [99mTc] complex with OIH in rat muscle at 60 min postinjection (3-4 rats used); assay type: ADME, organism-based, Muscle tissue; settings: in vivo, 1 h; outline: as §1
Rattus norvegicus [26] = species: Rattus norvegicus; assay: Biodistribution of the [99mTc] complex with OIH in rat intestine at 60 min postinjection (3-4 rats used); assay type: ADME, organism-based; settings: in vivo, 1 h; outline: as §1
Rattus norvegicus [27] = species: Rattus norvegicus; assay: Biodistribution of the [99mTc] complex with OIH in rat heart at 60 min postinjection (3-4 rats used); assay type: ADME, organism-based; settings: in vivo, 1 h; outline: as §1
Rattus norvegicus [28] = species: Rattus norvegicus; assay: Biodistribution of the [99mTc] complex with OIH in rat lung at 10 min postinjection (3-4 rats used); assay type: ADME, organism-based; settings: in vivo; outline: as §1
Rattus norvegicus [29] = species: Rattus norvegicus; assay: Biodistribution of the [99mTc] complex with OIH in rat heart at 10 min postinjection (3-4 rats used); assay type: ADME, organism-based; settings: in vivo; outline: as §1
Rattus norvegicus [30] = species: Rattus norvegicus; assay: Biodistribution of the [99mTc] complex with OIH in rat kideny at 10 min postinjection (3-4 rats used); assay type: ADME, organism-based; settings: in vivo; outline: as §1
Rattus norvegicus [31] = species: Rattus norvegicus; assay: Biodistribution of the [99mTc] complex in with OIH rat kidney at 60 min postinjection (3-4 rats used); assay type: ADME, organism-based; settings: in vivo, 1 h; outline: as §1
Rattus norvegicus [32] = species: Rattus norvegicus; assay: Biodistribution of the [99mTc] complex with OIH in rat muscle at 10 min postinjection (3-4 rats used); assay type: ADME, organism-based, Muscle tissue; settings: in vivo; outline: as §1
Rattus norvegicus [33] = species: Rattus norvegicus; assay: Biodistribution of the [99mTc] complex with OIH in rat spleen at 10 min postinjection (3-4 rats used); assay type: ADME, organism-based; settings: in vivo; outline: as §1
Rattus norvegicus [34] = species: Rattus norvegicus; assay: Biodistribution of the [99mTc] complex with OIH in rat liver at 60 min postinjection (3-4 rats used); assay type: ADME, organism-based; settings: in vivo, 1 h; outline: as §1
Rattus norvegicus [35] = species: Rattus norvegicus; assay: Biodistribution of the [99mTc] complex with OIH in rat kidney at 10 min postinjection ( 3-4 rats used); assay type: ADME, organism-based; settings: in vivo; outline: as §1
Rattus norvegicus [36] = species: Rattus norvegicus; assay: Biodistribution of the [99mTc] complex with OIH in rat blood at 60 min postinjection (, 3-4 rats used); assay type: ADME, organism-based; settings: in vivo, 1 h; outline: as §1
Rattus norvegicus [37] = species: Rattus norvegicus; assay: Biodistribution of the [99mTc] complex with OIH in rat intestines at 60 min postinjection (3-4 rats used); assay type: ADME, organism-based, Intestine; settings: in vivo, 1 h; outline: as §1
Rattus norvegicus [38] = species: Rattus norvegicus; assay: Biodistribution of the [99mTc] complex with OIH in rat kidney at 60 min postinjection (3-4 rats used); assay type: ADME, organism-based; settings: in vivo, 1 h; outline: as §1
Monkey [39] = assay: Percentage of counts in the pellet/total number of counts in both supernatant and pellet in monkey plasma; assay type: functional, Cercopithecidae; outline: as §2
Rattus norvegicus [40] = species: Rattus norvegicus; assay: Biodistribution of the [99mTc] complex with OIH in rat spleen at 10 min postinjection (mean +/- SD, 3-4 rats used); assay type: ADME, organism-based; settings: in vivo; outline: as §1
Rattus norvegicus [41] = species: Rattus norvegicus; assay: Percentage of counts in the pellet/total number of counts in both supernatant and pellet in rat plasma; assay type: functional; outline: as §2
Rattus norvegicus [42] = species: Rattus norvegicus; assay: Biodistribution of the [99mTc] complex with OIH in rat intestines at 10 min postinjection (3-4 rats used); assay type: ADME, organism-based, Intestine; settings: in vivo; outline: as §1

| Compound | Injected dose (Rattus norvegicus [1]) | Injected dose (Rattus norvegicus [2]) | Injected dose (Rattus norvegicus [3]) | Injected dose (Rattus norvegicus [4]) | Injected dose (Rattus norvegicus [5]) | Injected dose (Rattus norvegicus [6]) | Activity (Monkey [7]) | Injected dose (Rattus norvegicus [8]) | Injected dose (Rattus norvegicus [9]) | Injected dose (Rattus norvegicus [10]) | Injected dose (Rattus norvegicus [11]) | Injected dose (Rattus norvegicus [12]) | Injected dose (Rattus norvegicus [13]) | Activity (Rattus norvegicus [14]) | Injected dose (Rattus norvegicus [15]) | Injected dose (Rattus norvegicus [16]) | Injected dose (Rattus norvegicus [17]) | Injected dose (Rattus norvegicus [18]) | Injected dose (Rattus norvegicus [19]) | Injected dose (Rattus norvegicus [20]) | other results |
| --- | --- | --- | --- | --- | --- | --- | --- | --- | --- | --- | --- | --- | --- | --- | --- | --- | --- | --- | --- | --- | --- |
| CCOC(=O)C(SC(=O)c1ccccc1)C(=O)NCCNC(=O)C(SC(=O)c1ccccc1)C(=O)OCC (centres undefined) | 4.9% | 23.6% | 0.9% | 0.2% | 21.5% | 6% | 21.9% | 5% | 24% | 0.4% | 1.3% | 1.6% | 4% | 21.4% | 0.7% | 0.1% | 13.1% | 0.2% | 0.9% and 0.2% and 0.4% and 2% and 1.6% and < 0.1% | – | – |
| COC(=O)C(CC(=O)NCCNC(=O)CC(SC(=O)c1ccccc1)C(=O)OC)SC(=O)c1ccccc1 (centres undefined) | 5% | 22.8% | 1.1% | 0.2% | 20.4% | 5.3% | 26.5% | 3% | 26.2% | 0.4% | 1.7% | 1.4% | 1.9% | 22% | 0.7% | 0.1% | 15.2% | 0.3% | < 0.1% | 4.4% | Injected dose (Rattus norvegicus [21]): 1.6%; Injected dose (Rattus norvegicus [22]): 3.3%; Injected dose (Rattus norvegicus [23]): < 0.1%; Injected dose (Rattus norvegicus [24]): 0.5%; Injected dose (Rattus norvegicus [25]): 1.6%; Injected dose (Rattus norvegicus [26]): 1.6%; Injected dose (Rattus norvegicus [27]): < 0.1%; Injected dose (Rattus norvegicus [28]): 0.2%; Injected dose (Rattus norvegicus [29]): 0.1%; Injected dose (Rattus norvegicus [30]): 9.9%; Injected dose (Rattus norvegicus [31]): 0.5%; Injected dose (Rattus norvegicus [32]): 7.9%; Injected dose (Rattus norvegicus [33]): < 0.1%; Injected dose (Rattus norvegicus [34]): 0.5% |
| COC(=O)CC(SC(=O)c1ccccc1)C(=O)NCCNC(=O)C(CC(=O)OC)SC(=O)c1ccccc1 (centres undefined) | 5% | 26.9% | 1.2% | 0.3% | 21.1% | 4.3% | – | 3.1% | 26.7% | 0.4% | 1.3% | 1.7% | 2.1% | – | 0.7% | 0.1% | 16.4% | 0.2% | < 0.1% | 5.3% | Injected dose (Rattus norvegicus [22]): 2.5%; Injected dose (Rattus norvegicus [35]): 6.9%; Injected dose (Rattus norvegicus [23]): < 0.1%; Injected dose (Rattus norvegicus [36]): 0.6%; Injected dose (Rattus norvegicus [25]): 1.6%; Injected dose (Rattus norvegicus [27]): < 0.1%; Injected dose (Rattus norvegicus [28]): 0.3%; Injected dose (Rattus norvegicus [29]): < 0.1%; Injected dose (Rattus norvegicus [37]): 0.8%; Injected dose (Rattus norvegicus [32]): 9.9%; Injected dose (Rattus norvegicus [38]): 0.6%; Injected dose (Rattus norvegicus [34]): 0.3%; Activity (Monkey [39]): 26.2%; Injected dose (Rattus norvegicus [40]): 0.1%; Activity (Rattus norvegicus [41]): 31.1%; Injected dose (Rattus norvegicus [42]): 1.4% |
| [sequence] | – | – | – | – | – | – | – | – | – | – | – | – | – | 30.3% | – | – | – | – | – | – | Activity (Monkey [7]; Cercopithecidae): 35.2% |
